Data: ChEMBL document CHEMBL4229382, “Phenylthiazoles with tert-Butyl side chain: Metabolically stable with anti-biofilm activity” (Eur J Med Chem, 2018)
Converted amounts (≈) assume the structure as drawn.

Assays:
[1] = test system: Staphylococcus epidermidis; experiment: Antibacterial activity against methicillin-resistant Staphylococcus epidermidis NRS101 after 18 hrs by broth microdilution assay; type: functional; conditions: NRS101, 18 h
Summary of the method: (§1)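 Broth microdilution: inoculum from 0.5 McFarland suspension diluted to about 5 × 10^5 CFU/mL. Media were cation-adjusted Mueller-Hinton broth for staphylococci, brain heart infusion for E. faecium, and tryptone soya broth for E. faecalis, S. pneumoniae and L. monocytogenes.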

[2] = test system: Staphylococcus aureus; experiment: Antibacterial activity against methicillin-resistant Staphylococcus aureus 2658 RCMB after 18 hrs by broth microdilution assay; type: functional; summary of the method: as §1
[3] = test system: Enterococcus faecalis; experiment: Antibacterial activity against vancomycin-resistant Enterococcus faecalis ATCC 51299 after 18 hrs by broth microdilution assay; type: functional; conditions: ATCC 51299, 18 h; summary of the method: as §1
[4] = test system: Staphylococcus aureus; experiment: Antibacterial activity against methicillin-sensitive Staphylococcus aureus ATCC 6538 after 18 hrs by broth microdilution assay; type: functional; conditions: ATCC 6538, 18 h; summary of the method: as §1
[5] = test system: Staphylococcus aureus; experiment: Antibacterial activity against methicillin-sensitive Staphylococcus aureus NRS107 after 18 hrs by broth microdilution assay; type: functional; conditions: NRS107, 18 h; summary of the method: as §1
[6] = test system: Staphylococcus aureus; experiment: Antibacterial activity against methicillin-resistant Staphylococcus aureus NRS119 after 18 hrs by broth microdilution assay; type: functional; conditions: NRS119, 18 h; summary of the method: as §1
[7] = test system: Staphylococcus aureus; experiment: Antibacterial activity against methicillin-resistant Staphylococcus aureus NRS123 USA400 after 18 hrs by broth microdilution assay; type: functional; conditions: NRS123 USA400, 18 h; summary of the method: as §1
[8] = test system: Staphylococcus aureus; experiment: Antibacterial activity against methicillin-resistant Staphylococcus aureus NRS384 USA300 after 18 hrs by broth microdilution assay; type: functional; conditions: NRS384 USA300, 18 h; summary of the method: as §1
[9] = test system: Staphylococcus aureus; experiment: Antibacterial activity against methicillin-resistant Staphylococcus aureus NRS385 after 18 hrs by broth microdilution assay; type: functional; conditions: NRS385, 18 h; summary of the method: as §1
[10] = test system: Staphylococcus aureus; experiment: Antibacterial activity against methicillin-resistant Staphylococcus aureus NRS386 after 18 hrs by broth microdilution assay; type: functional; conditions: NRS386, 18 h; summary of the method: as §1
[11] = test system: Staphylococcus aureus; experiment: Antibacterial activity against vancomycin-resistant Staphylococcus aureus VRS10 after 18 hrs by broth microdilution assay; type: functional; conditions: VRS10, 18 h; summary of the method: as §1
[12] = test system: Staphylococcus aureus; experiment: Antibacterial activity against vancomycin-resistant Staphylococcus aureus VRS12 after 18 hrs by broth microdilution assay; type: functional; conditions: VRS12, 18 h; summary of the method: as §1
[13] = test system: Enterococcus faecium; experiment: Antibacterial activity against vancomycin-resistant Enterococcus faecium ATCC 700221 after 18 hrs by broth microdilution assay; type: functional; conditions: ATCC 700221, 18 h; summary of the method: as §1
[14] = test system: Listeria monocytogenes; experiment: Antibacterial activity against Listeria monocytogenes ATCC 19111 after 18 hrs by broth microdilution assay; type: functional; conditions: ATCC 19111, 18 h
[15] = test system: Streptococcus pneumoniae; experiment: Antibacterial activity against cephalosporin-resistant Streptococcus pneumoniae ATCC 51916 after 18 hrs by broth microdilution assay; type: functional; conditions: ATCC 51916, 18 h; summary of the method: as §1
[16] = test system: Streptococcus pneumoniae; experiment: Antibacterial activity against methicillin-resistant Streptococcus pneumoniae ATCC 700677 after 18 hrs by broth microdilution assay; type: functional; conditions: ATCC 700677, 18 h; summary of the method: as §1
[17] = test system: Staphylococcus aureus; experiment: Antibacterial activity against methicillin-resistant Staphylococcus aureus NRS123 USA400 assessed as reduction in bacterial burden measured over 24 hrs by time kill assay; type: functional
Summary of the method: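 Samples taken at 0, 2, 4, 6, 8, 12 and 24 h were serially diluted in PBS, plated on TSA and incubated ≥18 h for viable CFU/mL. DMSO was the negative control; two independent experiments.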

[18] = test system: Listeria monocytogenes; experiment: Selectivity ratio of MBC to MIC for Listeria monocytogenes ATCC 19111; type: functional
[19] = test system: Caco-2; experiment: Cytotoxicity against human Caco2 cells at 32 ug/ml after 2 hrs by MTS assay; type: cell-based; conditions: caco-2, 2 h
Summary of the method: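 Caco-2 cells grown in DMEM with 20% FBS, non-essential amino acids and penicillin-streptomycin, 37 °C, 5% CO2; exposed in triplicate to compounds (16, 32, 64 µg/mL) for 2 h; MTS added, 4 h further incubation, OD490 read; viability as percent of DMSO-treated controls; two independent experiments.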

[20] = test system: Staphylococcus aureus; experiment: Bactericidal activity against methicillin-sensitive Staphylococcus aureus ATCC 6538 incubated fo 18 hrs followed by re-plating on tryptic soy agar plates at 37 degC for 18 hrs by broth microdilution assay; type: functional; conditions: ATCC 6538, 18 h
[21] = test system: Staphylococcus aureus; experiment: Bactericidal activity against methicillin-sensitive Staphylococcus aureus NRS107 incubated fo 18 hrs followed by re-plating on tryptic soy agar plates at 37 degC for 18 hrs by broth microdilution assay; type: functional; conditions: NRS107, 18 h
[22] = test system: Staphylococcus aureus; experiment: Bactericidal activity against methicillin-resistant Staphylococcus aureus NRS119 incubated fo 18 hrs followed by re-plating on tryptic soy agar plates at 37 degC for 18 hrs by broth microdilution assay; type: functional; conditions: NRS119, 18 h
[23] = test system: Staphylococcus aureus; experiment: Bactericidal activity against methicillin-resistant Staphylococcus aureus NRS123 USA400 incubated fo 18 hrs followed by re-plating on tryptic soy agar plates at 37 degC for 18 hrs by broth microdilution assay; type: functional; conditions: NRS123 USA400, 18 h
[24] = test system: Staphylococcus aureus; experiment: Bactericidal activity against methicillin-resistant Staphylococcus aureus NRS384 USA300 incubated fo 18 hrs followed by re-plating on tryptic soy agar plates at 37 degC for 18 hrs by broth microdilution assay; type: functional; conditions: NRS384 USA300, 18 h
[25] = test system: Staphylococcus aureus; experiment: Bactericidal activity against methicillin-resistant Staphylococcus aureus NRS385 incubated fo 18 hrs followed by re-plating on tryptic soy agar plates at 37 degC for 18 hrs by broth microdilution assay; type: functional; conditions: NRS385, 18 h
[26] = test system: Staphylococcus aureus; experiment: Bactericidal activity against methicillin-resistant Staphylococcus aureus NRS386 incubated fo 18 hrs followed by re-plating on tryptic soy agar plates at 37 degC for 18 hrs by broth microdilution assay; type: functional; conditions: NRS386, 18 h
[27] = test system: Staphylococcus aureus; experiment: Bactericidal activity against vancomycin-resistant Staphylococcus aureus VRS10 incubated fo 18 hrs followed by re-plating on tryptic soy agar plates at 37 degC for 18 hrs by broth microdilution assay; type: functional; conditions: VRS10, 18 h
[28] = test system: Staphylococcus aureus; experiment: Bactericidal activity against vancomycin-resistant Staphylococcus aureus VRS12 incubated fo 18 hrs followed by re-plating on tryptic soy agar plates at 37 degC for 18 hrs by broth microdilution assay; type: functional; conditions: VRS12, 18 h
[29] = test system: Staphylococcus epidermidis; experiment: Bactericidal activity against methicillin-resistant Staphylococcus epidermidis NRS101 incubated fo 18 hrs followed by re-plating on tryptic soy agar plates at 37 degC for 18 hrs by broth microdilution assay; type: functional; conditions: NRS101, 18 h
[30] = test system: Listeria monocytogenes; experiment: Bactericidal activity against Listeria monocytogenes ATCC 19111 incubated fo 18 hrs followed by re-plating on tryptic soy agar plates at 37 degC for 18 hrs by broth microdilution assay; type: functional; conditions: ATCC 19111, 18 h
[31] = test system: Streptococcus pneumoniae; experiment: Bactericidal activity against cephalosporin-resistant Streptococcus pneumoniae ATCC 51916 incubated fo 18 hrs followed by re-plating on tryptic soy agar plates at 37 degC for 18 hrs by broth microdilution assay; type: functional; conditions: ATCC 51916, 18 h
[32] = test system: Streptococcus pneumoniae; experiment: Bactericidal activity against methicillin-resistant Streptococcus pneumoniae ATCC 700677 incubated fo 18 hrs followed by re-plating on tryptic soy agar plates at 37 degC for 18 hrs by broth microdilution assay; type: functional; conditions: ATCC 700677, 18 h
[33] = Safety index, ratio of cytotoxicity against human Caco2 cells at 32 ug/ml after 2 hrs by MTS assay to antibacterial activity against methicillin-resistant Staphylococcus aureus; type: toxicity, cell-based; conditions: Caco-2 cells
[34] = test system: Staphylococcus aureus; experiment: Inhibition of biofilm formation in methicillin-resistant Staphylococcus aureus NRS384 USA300 after 24 hrs by crystal violet staining-based spectrophotometric analysis
[35] = test system: Staphylococcus aureus; experiment: Inhibition of biofilm formation in methicillin-resistant Staphylococcus aureus NRS384 USA300 at 1 time MIC after 24 hrs by crystal violet staining-based spectrophotometric analysis relative to control; parameters: scale not given: the % may be the effect or the level left
[36] = test system: Staphylococcus aureus; experiment: Inhibition of biofilm formation in methicillin-resistant Staphylococcus aureus NRS384 USA300 at 2 times MIC after 24 hrs by crystal violet staining-based spectrophotometric analysis relative to control; parameters: scale not given: the % may be the effect or the level left
[37] = test system: Enterococcus faecium; experiment: Bactericidal activity against vancomycin-resistant Enterococcus faecium ATCC 700221 incubated fo 18 hrs followed by re-plating on tryptic soy agar plates at 37 degC for 18 hrs by broth microdilution assay; conditions: ATCC 700221, 18 h
[38] = test system: Staphylococcus aureus; experiment: Antibacterial activity against methicillin-resistant Staphylococcus aureus NRS123 USA400 assessed as change in MIC after 14 serial passages by broth microdilution assay

Compound: Cc1nc(-c2ccc(C(C)(C)C)cc2)sc1-c1ccnc(NC(=N)c2cccnc2)n1
- MIC [1]: 64 µg/mL (≈ 149 µM)
- MIC [2]: 0.78 µg/mL (≈ 1.82 µM)
- MIC [3]: 8 µg/mL (≈ 18.7 µM)
- MIC [4]: 4 µg/mL (≈ 9.33 µM)
- MIC [5]: 4 µg/mL (≈ 9.33 µM)
- MIC [6]: 4 µg/mL (≈ 9.33 µM)
- MIC [7]: 4 µg/mL (≈ 9.33 µM)
- MIC [8]: 4 µg/mL (≈ 9.33 µM)
- MIC [9]: 4 µg/mL (≈ 9.33 µM)
- MIC [10]: 4 µg/mL (≈ 9.33 µM)
- MIC [11]: 4 µg/mL (≈ 9.33 µM)
- MIC [12]: 4 µg/mL (≈ 9.33 µM)
- MIC [13]: 8 µg/mL (≈ 18.7 µM)
- MIC [14]: 4 µg/mL (≈ 9.33 µM)
- MIC [15]: 4 µg/mL (≈ 9.33 µM)
- MIC [16]: 4 µg/mL (≈ 9.33 µM)
- Activity [17]: 2.3 log10CFU/ml
- Ratio [18]: >3
- Activity [19]: Non-Toxic
- MBC [20]: 4 µg/mL (≈ 9.33 µM)
- MBC [21]: 4 µg/mL (≈ 9.33 µM)
- MBC [22]: 4 µg/mL (≈ 9.33 µM)
- MBC [23]: 4 µg/mL (≈ 9.33 µM)
- MBC [24]: 4 µg/mL (≈ 9.33 µM)
- MBC [25]: 4 µg/mL (≈ 9.33 µM)
- MBC [26]: 4 µg/mL (≈ 9.33 µM)
- MBC [27]: 4 µg/mL (≈ 9.33 µM)
- MBC [28]: 4 µg/mL (≈ 9.33 µM)
- MBC [29]: > 64 µg/mL
- MBC [30]: 64 µg/mL (≈ 149 µM)
- MBC [31]: 8 µg/mL (≈ 18.7 µM)
- MBC [32]: 8 µg/mL (≈ 18.7 µM)
- selectivity ratio at 2 h, 32 ug/ml [33]: 8 to 30
- inhibition [34]: Dose-dependent effect
- Activity [35]: 45.8%
- Activity [36]: 65.2%
- MBC [37]: 16 µg/mL (≈ 37.3 µM)

Compound: CO[C@H]1/C=C/O[C@@]2(C)Oc3c(C)c(O)c4c(O)c(c(/C=N/N5CCN(C)CC5)c(O)c4c3C2=O)NC(=O)/C(C)=C\C=C\[C@H](C)[C@H](O)[C@@H](C)[C@@H](O)[C@@H](C)[C@H](OC(C)=O)[C@@H]1C [RIFAMPIN]
- Ratio [38]: >500000
